Where a SMILES comes first, the peptide text is derived from it. [ ]: non-standard residue; d: D form. ξ: configuration not given here. Bip = N[C@@H](Cc1ccc(-c2ccccc2)cc1)C(=O)O; ξBip = NC(Cc1ccc(-c2ccccc2)cc1)C(=O)O; ξDip = NC(C(=O)O)C(c1ccccc1)c1ccccc1
What was measured:
786-0 = experiment: Cytotoxicity against human 786-0 cells assessed as inhibition of cell proliferation incubated for 4 hrs by MTS assay; type: functional, cell-based; settings: 786-0, 4 h
Procedure, shortened: (§1)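 Cells grown in RPMI-1640 with 2 mM L-glutamine and 10% FBS, plated, then held 24 h at 37 °C. Adherent lines washed once in FBS-free medium. Cells exposed 4 h at 37 °C, 5% CO2 in FBS-free medium to 10 concentrations (1/4 steps, 400 μM top). 1% Triton X-100 served as positive control. MTS/PMS added for 2 h, then OD 490 nm read. IC50 from semilog curves; three independent experiments, quadruplicate wells.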

SK-N-AS = experiment: Cytotoxicity against human SK-N-AS cells assessed as inhibition of cell proliferation incubated for 4 hrs by MTS assay; type: functional, cell-based; procedure, shortened: as §1
K562 = experiment: Cytotoxicity in imatinib resistant human K562 cells assessed as inhibition of cell proliferation incubated for 4 hrs by MTS assay; type: functional, cell-based; settings: K562, 4 h
Procedure, shortened: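 Oncodesign panel MTS/PMS assay. Cells in RPMI-1640 + 10% FBS. After 24 h pre-plating, adherent lines washed in FBS-free medium. Cells exposed 4 h at 37 °C in FBS-free medium to 10 concentrations, 1/4 dilutions from 400 μM top. Triton X-100 (1% final) positive control. MTS/PMS added, 2 h, OD 490 nm. IC50 from semilog curves. Three independent experiments, quadruplicate wells.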

SH-SY5Y = experiment: Cytotoxicity against human SH-SY5Y cells assessed as inhibition of cell proliferation incubated for 4 hrs by MTS assay; type: functional, cell-based; procedure, shortened: as §1
[1] = Cytotoxicity against human MRC5 cells assessed as inhibition of cell proliferation incubated for 4 hrs by MTS assay; type: toxicity, cell-based; procedure, shortened: as §1
Ramos = experiment: Cytotoxicity against human Ramos cells assessed as inhibition of cell proliferation incubated for 4 hrs by MTS assay; type: functional, cell-based; procedure, shortened: as §1
Calu-6 = experiment: Cytotoxicity against human Calu-6 cells assessed as inhibition of cell proliferation incubated for 4 hrs by MTS assay; type: functional, cell-based; settings: Calu-6, 4 h; procedure, shortened: as §1
HCT-15 = experiment: Cytotoxicity against human HCT-15 cells assessed as inhibition of cell proliferation incubated for 4 hrs by MTS assay; type: functional, cell-based; settings: HCT-15, 4 h; procedure, shortened: as §1
PC-3 = experiment: Cytotoxicity against human PC-3 cells assessed as inhibition of cell proliferation incubated for 4 hrs by MTS assay; type: functional, cell-based; settings: PC-3, 4 h; procedure, shortened: as §1
MDA-MB-435S = experiment: Cytotoxicity against human MDA-MB-435S cells assessed as inhibition of cell proliferation incubated for 4 hrs by MTS assay; type: functional, cell-based; procedure, shortened: as §1
DU-145 = experiment: Cytotoxicity against human DU-145 cells assessed as inhibition of cell proliferation incubated for 4 hrs by MTS assay; type: functional, cell-based; settings: DU-145, 4 h; procedure, shortened: as §1
[2] = Cytotoxicity against mouse AT84 cells assessed as inhibition of cell proliferation incubated for 4 hrs by MTT assay; type: functional, cell-based; settings: AT84, 4 h
BXPC-3 = experiment: Cytotoxicity against human BXPC-3 cells assessed as inhibition of cell proliferation incubated for 4 hrs by MTS assay; type: functional, cell-based; settings: BXPC-3, 4 h; procedure, shortened: as §1
IGROV-1 = experiment: Cytotoxicity against human IGROV-1 cells assessed as inhibition of cell proliferation incubated for 4 hrs by MTS assay; type: functional, cell-based; settings: IGROV-1, 4 h; procedure, shortened: as §1
[3] = Stability in pooled and cryopreserved rat hepatocytes assessed as intrinsic clearance measured per 10^6 cells at 1 uM measured for 90 mins by LC-MS/MS analysis; type: ADME, cell-based, Hepatocyte; settings: read-out: CLH
Procedure, shortened: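 Pooled cryopreserved hepatocytes at 0.5 million cells/mL, incubated at about 37 °C with 1 μM initial peptide. Supernatant after centrifugation analysed by LC–MS/MS (MRM) using a D-Trp7,9,10-substance P internal standard. Peak height was referenced to time zero, and t1/2 = −0.693/slope of ln concentration vs time. Clint = 0.693/t1/2 × Vinc per million cells. Testosterone, midazolam and 4-methylumbelliferone were the positive controls. Duplicates; mean of two experiments.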

Cytochrome P450 2A6 = Cytochrome P450 2A6 (Homo sapiens, UniProt P11509); experiment: Inhibition of CYP2A6 in human liver microsomes using coumarin as substrate assessed as reduction in substrate hydroxylation incubated for 30 mins in presence of beta-NADPH measured by LC-MS/MS analysis; type: ADME, Microsome
Procedure, shortened: (§2)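 Pooled human liver microsomes (50 donors) in 100 mM phosphate, pH 7.4, with 2 mM β-NADPH. Protein 0.1 mg/mL (2A6, 2C8, 2C9, 2E1, 3A4) or 0.3 mg/mL (1A2, 2B6, 2C19, 2D6). Test article 0–100 μM final, preincubated ~37 °C 5 or 30 min before isoform-selective substrate. Quenched in methanol with internal standard. Metabolite measured by LC–MS/MS against standard curve. Duplicates, with selective inhibitor positive controls.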

Cytochrome P450 2B6 = Cytochrome P450 2B6 (Homo sapiens, UniProt P20813); experiment: Inhibition of CYP2B6 in human liver microsomes using bupropion as substrate assessed as reduction in substrate hydroxylation incubated for 30 mins in presence of beta-NADPH measured by LC-MS/MS analysis; type: ADME, Microsome; procedure, shortened: as §2
Cytochrome P450 2C19 [4] = molecular target: T1, Cytochrome P450 2C19 (Homo sapiens, UniProt P33261); experiment: Inhibition of CYP2C19 in human liver microsomes using (S)-mephenytoin as substrate assessed as reduction in substrate hydroxylation incubated for 5 mins in presence of beta-NADPH measured by LC-MS/MS analysis; type: ADME, Microsome; procedure, shortened: as §2
Cytochrome P450 2C19 [5] = molecular target: T1, Cytochrome P450 2C19; experiment: Inhibition of CYP2C19 in human liver microsomes using (S)-mephenytoin as substrate assessed as reduction in substrate hydroxylation incubated for 30 mins in presence of beta-NADPH measured by LC-MS/MS analysis; type: ADME, Microsome; procedure, shortened: as §2
[6] = Drug uptake in human red blood cells at 60 mins by LC-MS/MS analysis; type: ADME, cell-based; settings: erythrocyte, 1 h
Procedure, shortened: (§3)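 Pooled fresh whole blood (≥3 male and 3 female human, beagle dog or rat donors) spiked to 200 ng/mL. Incubated ~37 °C on rotary mixer over 0–120 min. Hematocrit determined. Blood and plasma analysed by LC–MS/MS. Blood/plasma ratio = Cb/C. Cell association = {[C(1 − H)]/Cb} × 100. Values at 60 min, mean of two independent measurements.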

Cytochrome P450 2C9 = Cytochrome P450 2C9 (Homo sapiens, UniProt P11712); experiment: Inhibition of CYP2C9 in human liver microsomes using diclofenac as substrate assessed as reduction in substrate hydroxylation incubated for 5 mins in presence of beta-NADPH measured by LC-MS/MS analysis; type: ADME, Microsome; procedure, shortened: as §2
[7] = Drug uptake in Beagle dog Red blood cells at 60 mins by LC-MS/MS analysis; type: ADME, cell-based, Canis lupus familiaris; settings: erythrocyte, 1 h; procedure, shortened: as §3
[8] = Stability in pooled and cryopreserved rat hepatocytes assessed as half life at 1 uM measured for 90 mins by LC-MS/MS analysis; type: ADME, cell-based, Hepatocyte
Procedure, shortened: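 Pooled cryopreserved rat or human hepatocytes, 0.5 million cells/mL, ~37 °C, peptide at 1 μM initial. Supernatants analysed by LC–MS/MS with peak height referenced to time zero. t1/2 = −0.693/slope of ln concentration vs time. Duplicate experiments. Testosterone, midazolam and 4-methylumbelliferone served as metabolic-competence controls.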

Cytochrome P450 3A4 = Cytochrome P450 3A4 (Homo sapiens, UniProt P08684); experiment: Inhibition of CYP3A4 in human liver microsomes using testosterone as substrate assessed as reduction in substrate hydroxylation incubated for 5 mins in presence of beta-NADPH measured by LC-MS/MS analysis; type: ADME, Microsome; procedure, shortened: as §2
Chain of Cytochrome P450 3A4 (P08684 whole entry): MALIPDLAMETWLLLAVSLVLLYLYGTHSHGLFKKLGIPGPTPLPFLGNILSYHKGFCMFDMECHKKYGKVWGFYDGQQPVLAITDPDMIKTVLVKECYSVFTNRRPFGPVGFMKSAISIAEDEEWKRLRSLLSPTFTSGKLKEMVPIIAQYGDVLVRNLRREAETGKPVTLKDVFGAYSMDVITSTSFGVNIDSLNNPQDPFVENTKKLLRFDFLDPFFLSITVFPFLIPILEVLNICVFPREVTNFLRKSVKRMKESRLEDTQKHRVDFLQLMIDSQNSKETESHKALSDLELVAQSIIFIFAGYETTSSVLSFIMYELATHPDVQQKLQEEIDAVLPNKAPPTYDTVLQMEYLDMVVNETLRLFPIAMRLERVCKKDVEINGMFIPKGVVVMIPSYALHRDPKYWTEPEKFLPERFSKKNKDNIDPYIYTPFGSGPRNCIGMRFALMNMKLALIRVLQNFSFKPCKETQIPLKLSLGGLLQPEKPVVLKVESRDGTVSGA

T1 sequence (P33261 whole entry): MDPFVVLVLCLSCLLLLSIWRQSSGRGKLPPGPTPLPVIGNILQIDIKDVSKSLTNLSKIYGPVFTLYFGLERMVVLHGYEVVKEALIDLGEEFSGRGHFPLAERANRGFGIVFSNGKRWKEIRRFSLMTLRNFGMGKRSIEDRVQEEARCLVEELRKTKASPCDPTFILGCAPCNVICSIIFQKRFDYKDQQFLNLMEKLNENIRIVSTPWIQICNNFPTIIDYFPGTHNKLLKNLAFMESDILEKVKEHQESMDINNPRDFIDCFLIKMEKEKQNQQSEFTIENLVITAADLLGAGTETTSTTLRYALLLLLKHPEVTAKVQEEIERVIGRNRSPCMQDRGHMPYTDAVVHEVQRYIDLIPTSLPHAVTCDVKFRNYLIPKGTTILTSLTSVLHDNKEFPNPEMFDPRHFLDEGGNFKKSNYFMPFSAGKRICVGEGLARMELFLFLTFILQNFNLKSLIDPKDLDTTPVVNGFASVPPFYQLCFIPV
Chain of Cytochrome P450 2C9 (P11712 whole entry): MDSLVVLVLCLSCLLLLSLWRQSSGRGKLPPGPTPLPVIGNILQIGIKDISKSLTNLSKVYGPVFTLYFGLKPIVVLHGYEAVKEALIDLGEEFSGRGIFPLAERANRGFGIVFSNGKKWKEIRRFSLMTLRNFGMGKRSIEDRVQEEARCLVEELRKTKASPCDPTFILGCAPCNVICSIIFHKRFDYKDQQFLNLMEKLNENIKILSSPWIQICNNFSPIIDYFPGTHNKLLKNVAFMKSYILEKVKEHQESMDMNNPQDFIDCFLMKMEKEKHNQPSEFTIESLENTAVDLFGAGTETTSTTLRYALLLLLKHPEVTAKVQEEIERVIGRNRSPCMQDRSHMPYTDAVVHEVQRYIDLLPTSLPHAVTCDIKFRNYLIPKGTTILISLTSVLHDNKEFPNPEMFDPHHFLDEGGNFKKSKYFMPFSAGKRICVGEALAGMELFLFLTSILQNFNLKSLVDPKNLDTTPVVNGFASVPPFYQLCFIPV
Chain of Cytochrome P450 2B6 (P20813 whole entry): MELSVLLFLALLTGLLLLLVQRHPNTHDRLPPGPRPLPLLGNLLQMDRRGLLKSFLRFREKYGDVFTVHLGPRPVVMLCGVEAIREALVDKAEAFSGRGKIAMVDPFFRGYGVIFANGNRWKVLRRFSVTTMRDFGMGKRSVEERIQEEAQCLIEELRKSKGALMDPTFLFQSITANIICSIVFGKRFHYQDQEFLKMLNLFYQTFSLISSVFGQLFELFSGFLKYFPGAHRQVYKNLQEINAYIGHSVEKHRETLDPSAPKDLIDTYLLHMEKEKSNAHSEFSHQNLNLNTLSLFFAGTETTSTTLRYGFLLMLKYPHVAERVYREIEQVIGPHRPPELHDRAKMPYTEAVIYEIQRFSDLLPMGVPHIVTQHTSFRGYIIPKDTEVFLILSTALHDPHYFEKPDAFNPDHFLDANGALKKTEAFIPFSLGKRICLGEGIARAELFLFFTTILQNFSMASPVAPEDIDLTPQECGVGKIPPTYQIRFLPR
Chain of Cytochrome P450 2A6 (P11509 whole entry, canonical isoform): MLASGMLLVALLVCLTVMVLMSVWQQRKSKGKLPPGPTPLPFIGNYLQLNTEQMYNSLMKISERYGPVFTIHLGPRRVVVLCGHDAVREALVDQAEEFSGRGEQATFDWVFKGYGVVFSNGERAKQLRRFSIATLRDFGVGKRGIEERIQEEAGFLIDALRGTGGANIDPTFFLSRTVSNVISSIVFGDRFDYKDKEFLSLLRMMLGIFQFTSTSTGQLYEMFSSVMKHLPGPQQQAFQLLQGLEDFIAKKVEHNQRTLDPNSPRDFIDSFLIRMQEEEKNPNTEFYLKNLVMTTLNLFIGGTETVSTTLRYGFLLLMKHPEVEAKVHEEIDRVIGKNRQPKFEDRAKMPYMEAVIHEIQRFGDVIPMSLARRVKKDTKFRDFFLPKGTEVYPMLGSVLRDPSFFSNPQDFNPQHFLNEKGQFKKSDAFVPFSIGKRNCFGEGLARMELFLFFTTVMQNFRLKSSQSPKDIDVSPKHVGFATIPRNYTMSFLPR

| SMILES | IC50 (786-0) [µM] | IC50 (SK-N-AS) [µM] | IC50 (K562) [µM] | IC50 (SH-SY5Y) [µM] | IC50 at 4 h [1] [µM] | IC50 (Ramos) [µM] | IC50 (Calu-6) [µM] | IC50 (HCT-15) [µM] | IC50 (PC-3) [µM] | IC50 (MDA-MB-435S) [µM] | IC50 (DU-145) [µM] | IC50 [2] [µM] | IC50 (BXPC-3) [µM] | IC50 (IGROV-1) [µM] | also measured |
| --- | --- | --- | --- | --- | --- | --- | --- | --- | --- | --- | --- | --- | --- | --- | --- |
| N=C(N)NCCC[C@H](NC(=O)[C@H](Cc1c[nH]c2ccccc12)NC(=O)[C@H](Cc1c[nH]c2ccccc12)NC(=O)[C@H](CCCNC(=N)N)NC(=O)[C@H](CCCNC(=N)N)NC(=O)C(NC(=O)[C@H](Cc1c[nH]c2ccccc12)NC(=O)[C@H](CCCNC(=N)N)NC(=O)[C@@H](N)CCCNC(=N)N)C(c1ccccc1)c1ccccc1)C(N)=O (stereo not given in full) (H-RRW[ξDip]RRWWR-NH2) | 7.5 | 6.9 | 7.7 | 5.4 | 14.6 | 2.8 | 5.8 | 7.5 | 9.8 | 8 | 6.8 | 11.3 | 6.2 | 11.1 |  |
| NCCCC[C@H](NC(=O)[C@H](Cc1c[nH]c2ccccc12)NC(=O)[C@H](Cc1c[nH]c2ccccc12)NC(=O)[C@H](CCCCN)NC(=O)[C@H](CCCCN)NC(=O)[C@H](Cc1c[nH]c2ccccc12)NC(=O)[C@H](Cc1ccc(-c2ccccc2)cc1)NC(=O)[C@H](CCCCN)NC(=O)[C@@H](N)CCCCN)C(N)=O (H-KK[Bip]WKKWWK-NH2) | 13.8 | 6 | 7.6 | 8.8 | 27.9 | 3.8 | 4.9 | 10 | 10.1 | 9.8 | 8.2 | 11.3 | 8.2 | 14.3 |  |
| NCCCC[C@H](NC(=O)[C@H](Cc1c[nH]c2ccccc12)NC(=O)[C@H](Cc1c[nH]c2ccccc12)NC(=O)[C@H](CCCCN)NC(=O)[C@H](CCCCN)NC(=O)[C@H](Cc1c[nH]c2ccccc12)NC(=O)C(Cc1ccc(-c2ccccc2)cc1)NC(=O)[C@H](CCCCN)NC(=O)[C@@H](N)CCCCN)C(N)=O (stereo not given in full) (H-KK[ξBip]WKKWWK-NH2) | 16.8 | 6.1 | 7.9 | 7.8 | 30.9 | 3.2 | 6.1 | 13.9 | 9.3 | 11.4 | 8.8 | 17.7 | 8.9 | 13.4 |  |
| NCCCC[C@H](NC(=O)[C@H](Cc1c[nH]c2ccccc12)NC(=O)[C@H](CCCCN)NC(=O)[C@H](CCCCN)NC(=O)C(NC(=O)[C@H](Cc1c[nH]c2ccccc12)NC(=O)[C@H](CCCCN)NC(=O)[C@H](CCCCN)NC(=O)[C@@H](N)Cc1c[nH]c2ccccc12)C(c1ccccc1)c1ccccc1)C(N)=O (stereo not given in full) (H-WKKW[ξDip]KKWK-NH2) | 19.2 | 10.4 | 9 | 12.7 | 28 | 5.4 | 6.9 | 12 | 14.1 | 14.1 | 12.4 | 21 | 17.9 | 19.6 |  |
| NCCCC[C@H](NC(=O)C(NC(=O)[C@H](Cc1c[nH]c2ccccc12)NC(=O)[C@H](CCCCN)NC(=O)[C@H](CCCCN)NC(=O)[C@H](Cc1c[nH]c2ccccc12)NC(=O)[C@H](Cc1c[nH]c2ccccc12)NC(=O)[C@H](CCCCN)NC(=O)[C@@H](N)CCCCN)C(c1ccccc1)c1ccccc1)C(N)=O (stereo not given in full) (H-KKWWKKW[ξDip]K-NH2) | 5.8 | 2.5 | 3 | 3.3 | 9.2 | 1.7 | 2.1 | 3.8 | 4.4 | 3.1 | 3.9 | 11 | 3.7 | 6.4 | hepatocyte CLint at 1 µM [3]: 20 µL/min/1e6 cells; IC50 (Cytochrome P450 2A6): 26.3 µM; IC50 (Cytochrome P450 2B6): 18.6 µM; IC50 (Cytochrome P450 2C19 [4]): 23.3 µM; IC50 (Cytochrome P450 2C19 [5]): > 100 µM; Drug uptake [6]: 27%; IC50 (Cytochrome P450 2C9): 8.8 µM; Drug uptake [7]: 76%; half-life at 1 µM [8]: 1.18 h; IC50 (Cytochrome P450 3A4): 9.3 µM |

Source: ChEMBL document CHEMBL5257020, “Discovery of a 9-mer Cationic Peptide (LTX-315) as a Potential First in Class Oncolytic Peptide” (J Med Chem, 2016)
